Test results reported in PMC4203399 (Journal of Medicinal Chemistry, 2014).
In brackets after ≈: the same amount, converted by molar mass. Entries after “also recorded” stand apart in the source; their conditions may differ.

Tests used:
[1] = target: recombinant NS5BCΔ21 1b (Hepatitis C virus genotype 1b, UniProt O92972); assay: NS5B primer dependent elongation; assay type: biochemical
[2] = tested on: Huh-9-13 cells; assay: vital stains; assay type: cell-based
Method in brief: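 Huh-9-13 replicon cells seeded at 25.000 cells/dish in complete DMEM without G418. Next day, treated with test compound (90 μM), an NS3 protease inhibitor (15 μM) or DMSO for 3 days at 37 °C, 5% CO2. Stained 30 min with Nile Red (2 μg/mL), monodansylcadaverine (50 μM) or LipidTOX Red (1/1000), then imaged live by confocal microscopy.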

[3] = tested on: genotype 1b HCV subgenomic replicon in Huh-5-2 cells; assay type: cell-based, hepatitis C virus
[4] = thermodynamic and kinetic water solubility; assay type: physicochemical
Method in brief: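 Test compound solutions shaken in a shaker bath for 48 h at room temperature, then filtered. Dissolved compound quantified by LC–UV–MS against calibration curves made from standard solutions in methanol. Determinations in triplicate.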

[5] = target: recombinant NS5BCΔ21 mutant M423T (Hepatitis C virus genotype 1b, UniProt O92972, M2842T); assay: NS5B mutant counterscreen assay, M423T; assay type: biochemical; details: M423T relative to NS5B WT (IC50 = 4.3 μM)
[6] = tested on: Huh-5-2 cells; assay: microscopic examination of cell morphology in the replicon assay; assay type: cell-based; details: 72 h of compound treatment

Structure (SMILES) | fold higher NS5B inhibitory activity than parent compound 1 [1] | fold more active than o-chlorine derivative 2c (NS5B) [1] | induction of multilamellar bodies (monodansylcadaverine stain) ([2]; 90 μM) | neutral lipids content (Nile Red and LipidTOX red stain) ([2]; 90 μM) | assessment of anti-HCV activity in the replicon assay (in words) [3] | solubility kinetic at 48 h ([4]; kinetic from dmso stock) [µM] | solubility thermodynamic at 48 h ([4]; thermodynamic from solid) [µM] | fold change [5] | induction of phospholipidosis/steatosis (different stainings) [2] | SI (ratio of CC50 to EC50) [3] | effect on cell morphology (microscopic analysis) [6]
CN1c2c(C(=O)Nc3ccc(NS(C)(=O)=O)cc3)nn(-c3cccc(Cl)c3)c2-c2ccccc2S1(=O)=O [2a, 1-(3-Chlorophenyl)-4-methyl-N-{4-[(methylsulfonyl)amino]phenyl}-1,4-dihydropyrazolo[4,3-c][1,2]benzothiazine-3-carboxamide 5,5-Dioxide] | about 5 fold | about 4 fold | did not induce multilamellar bodies | significantly altered the neutral lipids content | selective anti-HCV activity without any antimetabolic effect | 0.275 (≈ 0.154 µg/mL) | 0.00398 (≈ 0.00222 µg/mL) | ~2 | – | – | –
CN1c2c(C(=O)Nc3ccc(NS(C)(=O)=O)cc3)nn(-c3ccc(Cl)cc3)c2-c2ccccc2S1(=O)=O [2b, 1-(4-Chlorophenyl)-4-methyl-N-{4-[(methylsulfonyl)amino]phenyl}-1,4-dihydropyrazolo[4,3-c][1,2]benzothiazine-3-carboxamide 5,5-Dioxide] | – | ~2 fold | – | – | selective anti-HCV activity without any antimetabolic effect | – | – | – | induced pospholipidosis/steatosis | > 28 | did not show any significant cell morphological alterations; also recorded: did not display any significant effects on cell morphology; also recorded: did not exhibit any cell morphological alterations; also recorded: did not show any significant alteration in cell morphology; also recorded: did not display any antimetabolic and cell morphology alteration effects
